The values that follow come from ChEMBL document CHEMBL4033733, “Enterovirus inhibitory activity of C-8-tert-butyl substituted 4-aryl-6,7,8,9-tetrahydrobenzo[4,5]thieno[3,2-e][1,2,4]triazolo[4,3-a]pyrimidin-5(4H)-ones” (Bioorg Med Chem Lett, 2017).

In one data set the test system is Poliovirus 3. In words: Antiviral activity against human poliovirus 3 infected in human HeLa cells assessed as reduction in virus-induced cytopathicity incubated for 3 days by MTT assay. It is filed as functional, cell-based. Particulars: Enterovirus C, 72 h. In a few lines: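 Cytopathic-effect reduction assay in HeLa cells infected with coxsackievirus B1, B3 or poliovirus 3, with pleconaril as reference. EC50 is the concentration that improves viability of infected HeLa cells by 50%. CC50 is the concentration that reduces viability of uninfected HeLa cells by 50%. SI is CC50/EC50.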
(Damage to the host cells serves as the signal in cytopathic effect assays.)

The next data set concerns Coxsackievirus B3. Put plainly: Antiviral activity against human coxsackievirus B3 infected in human HeLa cells assessed as reduction in virus-induced cytopathicity incubated for 3 days by MTT assay. In kind it is functional, cell-based. The following applies: Enterovirus B, 72 h. In outline:
(§1)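 HeLa cells infected with enterovirus (coxsackievirus B1 or B3); protection from virus-induced cytopathic effect measured. EC50 is the concentration restoring 50% viability of the infected cells. Pleconaril served as reference.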

Data set [1] can be described thus: Cytotoxicity in human HeLa cells assessed as reduction in cell viability incubated for 3 days by MTT assay. It is filed as cell-based. In a few lines:
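Uninfected HeLa cells; CC50 is the concentration lowering cell viability by 50%.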

The next data set has as its system Coxsackievirus B1. Put plainly: Antiviral activity against human coxsackievirus B1 infected in human HeLa cells assessed as reduction in virus-induced cytopathicity incubated for 3 days by MTT assay. In kind it is functional, cell-based. The following applies: Enterovirus B, 72 h. In a few lines: as §1
Data set [2] can be described thus: Cytotoxicity in human H1HeLa cells assessed as reduction in cell viability incubated for 3 days by MTT assay. It is filed as cell-based, H1-HeLa. In a few lines:
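Uninfected H1 HeLa cells; CC50 is the concentration lowering cell viability by 50%.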
(Tetrazolium dyes change colour on reduction, which living cells bring about.)

The subject of a further data set is rhinovirus B14. In words: Antiviral activity against human rhinovirus 14 infected in human H1HeLa cells assessed as reduction in virus-induced cytopathicity incubated for 3 days by MTT assay. It is filed as functional, cell-based. Particulars: Rhinovirus B, H1-HeLa, 72 h. In a few lines: (§2)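 H1 HeLa cells infected with rhinovirus (14, 21 or 71); EC50 is the concentration restoring 50% viability of the infected cells. Pleconaril served as reference.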

The subject of another data set is rhinovirus A21. Put plainly: Antiviral activity against human rhinovirus 21 infected in human H1HeLa cells assessed as reduction in virus-induced cytopathicity incubated for 3 days by MTT assay. The following applies: Rhinovirus A, H1-HeLa, 72 h. It is filed as functional, cell-based. In outline: as §2
The nature of data set [3]: Antiviral activity against human rhinovirus 71 infected in human H1HeLa cells assessed as reduction in virus-induced cytopathicity incubated for 3 days by MTT assay. Particulars: Rhinovirus A, H1-HeLa, 72 h. In kind it is functional, cell-based, Human rhinovirus A71. In outline: as §2

SMILES strings stand for the structures. Bounds are passed on as bounds.

By EC50 is commonly meant the concentration that produces a half-maximal response. The CC50 is the concentration giving 50% cytotoxicity. Consider `CC(C)(C)C1CCc2c(sc3c2c(=O)n(-c2ccccc2)c2nnc(-c4ccccc4)n32)C1` (configuration not stated), for which the EC50 with Poliovirus 3 was greater than 31.9 µM; in the data set with Coxsackievirus B3, greater than 31.9 µM; in the data set on Coxsackievirus B1, greater than 31.9 µM; with rhinovirus B14, greater than 8.7 µM; in the data set on rhinovirus A21 it was greater than 8.7 µM; in data set [3] it was greater than 8.7 µM. In addition, the CC50 at 72 h in data set [1] turned out to be 31.9 µM; in data set [2] it was 8.7 µM.

Consider `CC1CCc2c(sc3c2c(=O)n(-c2ccccc2)c2nncn32)C1` (configuration not stated), for which the EC50 in the data set on Poliovirus 3 is greater than 79 µM; with Coxsackievirus B3 it was greater than 79 µM; with Coxsackievirus B1 it was greater than 79 µM; in the data set with rhinovirus B14, 16.4 µM; with rhinovirus A21 it was greater than 69 µM; in data set [3] it was greater than 69 µM. The figures for the CC50 at 72 h in data set [1] and in data set [2] were 79 µM and 69 µM, respectively.

In the case of `CC(C)(C)C1CCc2c(sc3c2c(=O)n(-c2ccccc2)c2nnc(N)n32)C1` (configuration not stated), the EC50 in the data set with Poliovirus 3 was greater than 45.9 µM; in the data set with Coxsackievirus B3, greater than 45.9 µM; with Coxsackievirus B1 it was greater than 45.9 µM; in the data set on rhinovirus B14, 8.2 µM; in the data set on rhinovirus A21 it was greater than 35.4 µM; in data set [3], 12.8 µM. Moreover, the CC50 at 72 h in data set [1] was found to be 45.9 µM; in data set [2], 35.4 µM.

As to `CC1(C)CCc2c(sc3c2c(=O)n(-c2ccccc2)c2nncn32)C1`, the concentration giving a half-maximal response (EC50) with Poliovirus 3 was greater than 54.8 µM; in the data set on Coxsackievirus B3 it was greater than 54.8 µM; with Coxsackievirus B1, greater than 54.8 µM; with rhinovirus B14 it was greater than 76.5 µM; in the data set on rhinovirus A21, greater than 76.5 µM; in data set [3], greater than 76.5 µM. For the same molecule, the CC50 at 72 h in data set [1] was 54.8 µM; in data set [2], 76.5 µM.

Consider `O=c1c2c3c(sc2n2cnnc2n1-c1ccccc1)CCCC3`, for which the EC50 (in the data set with Poliovirus 3; in the data set with Coxsackievirus B3; with Coxsackievirus B1; with rhinovirus B14; with rhinovirus A21; in data set [3]) was greater than 100 µM throughout. Further, the CC50 at 72 h in data set [1] and in data set [2] was greater than 100 µM in each case.

Turning to `O=c1c2c3c(sc2n2cnnc2n1-c1ccccc1)CC(c1ccccc1)CC3` (configuration not stated), the EC50 is greater than 27.5 µM with Poliovirus 3; greater than 27.5 µM in the data set on Coxsackievirus B3; greater than 27.5 µM in the data set with Coxsackievirus B1; 19.4 µM with rhinovirus B14; greater than 27.6 µM in the data set on rhinovirus A21; greater than 27.6 µM in data set [3]. In addition, the half-maximal cytotoxic concentration (CC50) at 72 h in data set [1] is 27.5 µM; in data set [2], 27.6 µM.

For the molecule `CC(C)(C)C1CCc2c(sc3c2c(=O)n(-c2ccc(Cl)cc2)c2nncn32)C1` (configuration not stated), the EC50 in the data set on Poliovirus 3 is 8.35 µM; with Coxsackievirus B3, greater than 36.5 µM; with Coxsackievirus B1, greater than 36.5 µM; with rhinovirus B14, 3.7 µM; in the data set on rhinovirus A21, greater than 18.8 µM; in data set [3] it was 3.8 µM. The CC50 at 72 h came out at 36.5 µM in data set [1] and 18.8 µM in data set [2].

As to `CC(C)(C)C1CCc2c(sc3c2c(=O)n(-c2ccc(C(F)(F)F)cc2)c2nncn32)C1` (configuration not stated), the EC50 was greater than 35.5 µM in the data set on Poliovirus 3; greater than 35.5 µM in the data set with Coxsackievirus B3; greater than 35.5 µM with Coxsackievirus B1; greater than 31.4 µM in the data set on rhinovirus B14; greater than 31.4 µM in the data set on rhinovirus A21; greater than 31.4 µM in data set [3]. Besides, the values for the CC50 at 72 h in data set [1] and in data set [2] were 35.5 µM and 31.4 µM, respectively.

`Cc1ccc(-c2ccc(-n3c(=O)c4c5c(sc4n4cnnc34)CC(C(C)(C)C)CC5)cc2)cc1` (configuration not stated): the EC50 is 47 µM in the data set with Poliovirus 3; 46.8 µM with Coxsackievirus B3; 55.4 µM in the data set with Coxsackievirus B1; greater than 16.9 µM in the data set with rhinovirus B14; greater than 16.9 µM in the data set on rhinovirus A21; greater than 16.9 µM in data set [3]. For the same molecule, the CC50 at 72 h in data set [1] was greater than 100 µM; in data set [2], 16.9 µM.

Turning to `CC(C)(C)C1CCc2c(sc3c2c(=O)n(-c2ccc(Br)cc2)c2nncn32)C1` (configuration not stated), the EC50 is 12.6 µM with Poliovirus 3; greater than 30.5 µM in the data set with Coxsackievirus B3; greater than 30.5 µM with Coxsackievirus B1; 2 µM with rhinovirus B14; greater than 11 µM in the data set on rhinovirus A21; 2.3 µM in data set [3]. Further, the results for the CC50 at 72 h in data set [1] and in data set [2] were 30.5 µM and 11 µM, respectively.

Turning to `Cc1cc(CCCOc2c(C)cc(-c3noc(C(F)(F)F)n3)cc2C)on1` [PLECONARIL], the EC50 with Poliovirus 3 was 0.51 µM; in the data set with Coxsackievirus B3, greater than 42.8 µM; with Coxsackievirus B1, 0.13 µM; with rhinovirus B14, 0.31 µM; in the data set with rhinovirus A21, 0.083 µM; in data set [3] it was 0.013 µM. The CC50 at 72 h in data set [1] came out at 42.8 µM; in data set [2], 53.5 µM.

For the molecule `COc1ccc(-n2c(=O)c3c4c(sc3n3cnnc23)CC(C(C)(C)C)CC4)cc1` (configuration not stated), the EC50 in the data set with Poliovirus 3 was 3.63 µM; in the data set with Coxsackievirus B3, greater than 39.1 µM; in the data set with Coxsackievirus B1, greater than 39.1 µM; in the data set on rhinovirus B14, 1.9 µM; in the data set on rhinovirus A21, 2.6 µM; in data set [3], 1.8 µM. Moreover, the CC50 at 72 h in data set [1] came out at 39.1 µM; in data set [2], 21.9 µM.

For `CC(C)(C)C1CCc2c(sc3c2c(=O)n(-c2cccc(Cl)c2)c2nncn32)C1` (configuration not stated), the EC50 in the data set on Poliovirus 3 is 9.63 µM; with Coxsackievirus B3 it was greater than 38.3 µM; with Coxsackievirus B1 it was 17.8 µM; in the data set with rhinovirus B14, 2.1 µM; in the data set on rhinovirus A21 it was greater than 15 µM; in data set [3], 3.8 µM. The cytotoxic concentration (CC50) at 72 h in data set [1] amounted to 38.3 µM; in data set [2] it was 15 µM.

As to `CC(C)(C)C1CCc2c(sc3c2c(=O)n(-c2cccc(Br)c2)c2nncn32)C1` (configuration not stated), the EC50 was 13.2 µM in the data set on Poliovirus 3; greater than 32.9 µM with Coxsackievirus B3; 15.6 µM with Coxsackievirus B1; 3.5 µM in the data set with rhinovirus B14; 20 µM with rhinovirus A21; 15.9 µM in data set [3]. In addition, the 50% cytotoxic concentration (CC50) at 72 h in data set [1] worked out at 32.9 µM; in data set [2], 26.3 µM.

For the molecule `Cc1ccccc1-n1c(=O)c2c3c(sc2n2cnnc12)CC(C(C)(C)C)CC3` (configuration not stated), the half-maximal effective concentration (EC50) is 3.44 µM with Poliovirus 3; 9.22 µM with Coxsackievirus B3; 9.83 µM in the data set on Coxsackievirus B1; 8.8 µM in the data set on rhinovirus B14; greater than 35.4 µM in the data set on rhinovirus A21; 10.1 µM in data set [3]. For the same molecule, the values for the CC50 at 72 h in data set [1] and in data set [2] were 39.1 µM and 35.4 µM, respectively.

Take `CC1(C)Cc2c(sc3c2c(=O)n(-c2ccccc2)c2nncn32)C(C)(C)C1`: the EC50 with Poliovirus 3 was greater than 9.09 µM; in the data set with Coxsackievirus B3 it was greater than 9.09 µM; in the data set on Coxsackievirus B1, greater than 9.09 µM; in the data set with rhinovirus B14, greater than 9.6 µM; in the data set with rhinovirus A21, greater than 9.6 µM; in data set [3], greater than 9.6 µM. The CC50 at 72 h in data set [1] was determined as 9.09 µM; in data set [2] it was 9.6 µM.

In the case of `CCCC1CCc2c(sc3c2c(=O)n(-c2ccccc2)c2nncn32)C1` (configuration not stated), the EC50 is 20 µM in the data set on Poliovirus 3; greater than 41 µM in the data set with Coxsackievirus B3; greater than 41 µM in the data set with Coxsackievirus B1; 18.1 µM in the data set with rhinovirus B14; greater than 31.7 µM with rhinovirus A21; 14 µM in data set [3]. In addition, the CC50 at 72 h in data set [1] stood at 41 µM; in data set [2], 31.7 µM.

For `CC(C)(C)C1CCc2c(sc3c2c(=O)n(-c2ccccc2)c2nnc(S)n32)C1` (configuration not stated), the EC50 in the data set on Poliovirus 3 was greater than 45.1 µM; in the data set on Coxsackievirus B3, greater than 45.1 µM; with Coxsackievirus B1, greater than 45.1 µM; in the data set with rhinovirus B14 it was 10.1 µM; in the data set on rhinovirus A21, 19.4 µM; in data set [3] it was 9.1 µM. Moreover, the CC50 at 72 h was determined as 45.1 µM in data set [1] and 40.1 µM in data set [2].

For `Cc1nnc2n(-c3ccccc3)c(=O)c3c4c(sc3n12)CC(C(C)(C)C)CC4` (configuration not stated), the EC50 with Poliovirus 3 was greater than 45.1 µM; in the data set with Coxsackievirus B3, greater than 45.1 µM; in the data set on Coxsackievirus B1, greater than 45.1 µM; in the data set with rhinovirus B14, 4.3 µM; with rhinovirus A21, greater than 35.9 µM; in data set [3] it was 4.6 µM. The figures for the 50% cytotoxic concentration (CC50) at 72 h in data set [1] and in data set [2] were 45.1 µM and 35.9 µM, respectively.
